Experimental data taken from ChEMBL document CHEMBL1126879, “A new series of imidazolones: highly specific and potent nonpeptide AT1 angiotensin II receptor antagonists” (J Med Chem, 1993).

Assays:
[1] = species on record: Oryctolagus cuniculus; assay: Antagonistic activity through inhibition of A II induced contractions on rabbit aortic strips; type: functional; details: Aorta
[2] = biological target: T1, Type-1 angiotensin II receptor B (Rattus norvegicus, UniProt P29089); assay: Binding affinity for Angiotensin II receptor, type 1 measured by ability to displace [125I]- A II from its specific binding site in rat liver membrane; type: cell membranes
T1 sequence (P29089 whole entry): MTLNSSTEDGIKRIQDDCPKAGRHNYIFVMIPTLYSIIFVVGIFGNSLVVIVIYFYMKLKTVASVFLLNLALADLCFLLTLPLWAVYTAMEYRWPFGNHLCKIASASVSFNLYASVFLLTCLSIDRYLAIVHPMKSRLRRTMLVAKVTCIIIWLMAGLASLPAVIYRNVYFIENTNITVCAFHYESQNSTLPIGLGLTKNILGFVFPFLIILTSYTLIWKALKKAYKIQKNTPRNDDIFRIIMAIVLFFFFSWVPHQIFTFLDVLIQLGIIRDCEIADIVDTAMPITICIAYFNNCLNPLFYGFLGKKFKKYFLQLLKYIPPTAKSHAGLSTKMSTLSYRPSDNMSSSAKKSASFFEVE
How it was run: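 Purified plasma membranes from male Sprague-Dawley rat liver, isolated on a sucrose gradient, 20–30 μg protein per assay. Filtered, then gamma counted. Nonspecific binding with 1 μM unlabeled AII. Triplicates; IC50 and Hill coefficient from Hill plots.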

An IC50 [1] of 5400 nM and an IC50 [2] of 3000 nM were found for `CCCCC1=NC(c2ccccc2)(c2ccccc2)C(=O)N1Cc1ccc(-c2ccccc2C(=O)O)cc1` in this work.

An IC50 [1] of 52 nM and an IC50 [2] of 80 nM were found for `CCCCC1=NC2(CCCC2)C(=S)N1Cc1ccc(-c2ccccc2C(=O)O)cc1` in this work.

An IC50 [1] of 42 nM and an IC50 [2] of 38 nM were found for `CCCCC1=NC2(CCC2)C(=O)N1Cc1ccc(-c2ccccc2C(=O)O)cc1` in this work.

An IC50 [1] of 420 nM and an IC50 [2] of 110 nM were found for `CCCCC1=NC2(CCN(Cc3ccccc3)CC2)C(=O)N1Cc1ccc(-c2ccccc2C(=O)O)cc1` in this work.

An IC50 [1] of 130 nM and an IC50 [2] of 18 nM were found for `CCCCC1=NC2(CCN(C(C)=O)CC2)C(=O)N1Cc1ccc(-c2ccccc2C(=O)O)cc1` in this work.

An IC50 [1] greater than 10000 nM and an IC50 [2] of 440 nM were found for `CCCCC1=NC2(CCCC2)C(=O)N1Cc1ccc(-c2ccccc2C#N)cc1` in this work.

An IC50 [1] of 3900 nM and an IC50 [2] of 2500 nM were found for `O=C(O)c1ccccc1-c1ccc(CN2C(=O)C3(CCCC3)N=C2Cc2ccccc2)cc1` in this work.

An IC50 [1] greater than 10000 nM and an IC50 [2] of 1800 nM were found for `CCCCC1=NC2(CCCC2)C(=O)N1Cc1ccc(-c2ccccc2C(=O)OC)cc1` in this work.

An IC50 [1] of 200 nM and an IC50 [2] of 47 nM were found for `CCCCC1=NC2(CCOCC2)C(=O)N1Cc1ccc(-c2ccccc2C(=O)O)cc1` in this work.

An IC50 [1] of 23 nM and an IC50 [2] of 62 nM were found for `CCCCC1=NC2(C(=O)N1Cc1ccc(-c3ccccc3C(=O)O)cc1)C1CC3CC(C1)CC2C3` (stereo not given) in this work.

An IC50 [1] of 240 nM and an IC50 [2] of 60 nM were found for `CCCCC1=NC2(Cc3ccccc3C2)C(=O)N1Cc1ccc(-c2ccccc2C(=O)O)cc1` in this work.

An IC50 [1] of 25 nM was found for `CCCCc1nc(Cl)c(CO)n1Cc1ccc(-c2ccccc2-c2nnn[nH]2)cc1` [LOSARTAN] in this work.

An IC50 [1] of 2.3 nM and an IC50 [2] of 2.4 nM were found for `CNCC(=O)N[C@@H](CCCNC(=N)N)C(=O)N[C@H](C(=O)N[C@@H](Cc1ccc(O)cc1)C(=O)N[C@H](C(=O)N[C@@H](Cc1cnc[nH]1)C(=O)N1CCC[C@H]1C(=O)N[C@@H](C)C(=O)O)C(C)C)C(C)C` [SARALASIN] in this work.

An IC50 [1] of 350 nM and an IC50 [2] of 350 nM were found for `CCCCC1=NC2(CCCCCCCCCC2)C(=O)N1Cc1ccc(-c2ccccc2C(=O)O)cc1` in this work.

An IC50 [2] of 800 nM was found for `CCCCC1=NC2(CCN(C(=O)C(N)CC(=O)O)CC2)C(=O)N1Cc1ccc(-c2ccccc2C(=O)O)cc1` (stereo not given) in this work.

An IC50 [1] of 4 nM and an IC50 [2] of 1.3 nM were found for `CCCCC1=NC2(CCCC2)C(=O)N1Cc1ccc(-c2ccccc2-c2nnn[nH]2)cc1` [IRBESARTAN] in this work.
